pIC50: −log10 of the molar value. Calls of active or inactive are those of the source. No cut-off for these calls is given here.
Legend:
[1] = target: Proto-oncogene tyrosine-protein kinase Src (Homo sapiens, UniProt P12931); assay: Inhibition of recombinant human c-Src using poly (Glu, Tyr) 4:1 as substrate after 60 mins by ELISA
In short: (§1)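 Purified recombinant kinases tested by ELISA on plates pre-coated with 20 µg/mL poly(Glu,Tyr) 4:1. Reaction run 60 min at 37 °C. Read-out: PY99 anti-phosphotyrosine antibody, HRP anti-mouse IgG and o-phenylenediamine/H2O2, with A490 measured. IC50 from inhibition curves, two independent experiments.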

[2] = Oral bioavailability in Sprague-Dawley rat at 5 mg/kg; assay type: ADME, organism-based; conditions: in vivo
In short: (§2)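 Male SD rats (n = 3) dosed orally by gavage at 5 mg/kg as a suspension in 0.5% CMC-Na. Quantified by LC-MS/MS. An IV arm (1 mg/kg) was run in parallel.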

[3] = target: Vascular endothelial growth factor receptor 1 (Homo sapiens, UniProt P17948); assay: Inhibition of recombinant human Flt1 using poly (Glu, Tyr) 4:1 as substrate after 60 mins by ELISA; in short: as §1
Chain of Vascular endothelial growth factor receptor 1 (P17948 whole entry): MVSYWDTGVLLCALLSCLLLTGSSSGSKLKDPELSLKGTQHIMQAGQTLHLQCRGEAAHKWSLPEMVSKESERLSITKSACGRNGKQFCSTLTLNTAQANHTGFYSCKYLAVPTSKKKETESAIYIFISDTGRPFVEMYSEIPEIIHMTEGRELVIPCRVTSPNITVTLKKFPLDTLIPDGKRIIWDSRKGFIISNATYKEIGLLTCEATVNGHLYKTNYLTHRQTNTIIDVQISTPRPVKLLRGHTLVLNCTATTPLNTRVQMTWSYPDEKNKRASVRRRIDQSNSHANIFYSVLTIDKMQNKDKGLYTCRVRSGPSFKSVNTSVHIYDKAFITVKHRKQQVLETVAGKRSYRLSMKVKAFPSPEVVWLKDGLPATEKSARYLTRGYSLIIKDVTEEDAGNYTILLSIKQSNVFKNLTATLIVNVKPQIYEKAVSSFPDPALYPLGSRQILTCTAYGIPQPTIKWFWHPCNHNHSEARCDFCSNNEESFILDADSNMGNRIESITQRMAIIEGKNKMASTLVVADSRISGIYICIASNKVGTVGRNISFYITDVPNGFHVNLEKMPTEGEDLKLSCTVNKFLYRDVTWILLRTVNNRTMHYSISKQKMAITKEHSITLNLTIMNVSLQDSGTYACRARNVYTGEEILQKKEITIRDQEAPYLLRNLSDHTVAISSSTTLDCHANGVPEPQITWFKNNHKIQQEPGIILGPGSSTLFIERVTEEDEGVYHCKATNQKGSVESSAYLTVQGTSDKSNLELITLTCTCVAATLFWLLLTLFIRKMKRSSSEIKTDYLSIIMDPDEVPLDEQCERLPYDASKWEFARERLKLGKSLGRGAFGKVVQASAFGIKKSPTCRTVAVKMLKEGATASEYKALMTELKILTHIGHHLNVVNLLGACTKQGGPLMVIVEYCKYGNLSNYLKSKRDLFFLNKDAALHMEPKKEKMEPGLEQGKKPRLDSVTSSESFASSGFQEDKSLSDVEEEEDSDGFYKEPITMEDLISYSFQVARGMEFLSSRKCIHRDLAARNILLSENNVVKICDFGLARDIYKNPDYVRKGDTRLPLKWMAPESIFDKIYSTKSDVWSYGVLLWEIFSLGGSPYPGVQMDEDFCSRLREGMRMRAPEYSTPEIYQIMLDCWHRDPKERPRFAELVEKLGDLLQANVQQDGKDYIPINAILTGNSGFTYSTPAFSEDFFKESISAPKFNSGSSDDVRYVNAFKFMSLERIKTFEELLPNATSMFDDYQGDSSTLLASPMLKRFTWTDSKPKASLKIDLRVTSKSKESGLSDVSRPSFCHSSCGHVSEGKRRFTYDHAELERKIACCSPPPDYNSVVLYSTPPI

[4] = test system: NCI-H1581; assay: Antiproliferative activity against FGFR1-amplified human NCI-H1581 cells after 72 hrs by CCK8/MTT assay; assay type: functional, cell-based; conditions: NCI-H1581, 72 h
[5] = target: Fibroblast growth factor receptor 1 (Homo sapiens, UniProt P11362); assay: Inhibition of FGFR1 in human KG1 cells assessed as reduction of ERK phosphorylation at 0.1 to 10 nM after 2 hrs by Western blot method; assay type: cell-based; conditions: KG-1
Chain of Fibroblast growth factor receptor 1 (P11362 22-822 limits assumed): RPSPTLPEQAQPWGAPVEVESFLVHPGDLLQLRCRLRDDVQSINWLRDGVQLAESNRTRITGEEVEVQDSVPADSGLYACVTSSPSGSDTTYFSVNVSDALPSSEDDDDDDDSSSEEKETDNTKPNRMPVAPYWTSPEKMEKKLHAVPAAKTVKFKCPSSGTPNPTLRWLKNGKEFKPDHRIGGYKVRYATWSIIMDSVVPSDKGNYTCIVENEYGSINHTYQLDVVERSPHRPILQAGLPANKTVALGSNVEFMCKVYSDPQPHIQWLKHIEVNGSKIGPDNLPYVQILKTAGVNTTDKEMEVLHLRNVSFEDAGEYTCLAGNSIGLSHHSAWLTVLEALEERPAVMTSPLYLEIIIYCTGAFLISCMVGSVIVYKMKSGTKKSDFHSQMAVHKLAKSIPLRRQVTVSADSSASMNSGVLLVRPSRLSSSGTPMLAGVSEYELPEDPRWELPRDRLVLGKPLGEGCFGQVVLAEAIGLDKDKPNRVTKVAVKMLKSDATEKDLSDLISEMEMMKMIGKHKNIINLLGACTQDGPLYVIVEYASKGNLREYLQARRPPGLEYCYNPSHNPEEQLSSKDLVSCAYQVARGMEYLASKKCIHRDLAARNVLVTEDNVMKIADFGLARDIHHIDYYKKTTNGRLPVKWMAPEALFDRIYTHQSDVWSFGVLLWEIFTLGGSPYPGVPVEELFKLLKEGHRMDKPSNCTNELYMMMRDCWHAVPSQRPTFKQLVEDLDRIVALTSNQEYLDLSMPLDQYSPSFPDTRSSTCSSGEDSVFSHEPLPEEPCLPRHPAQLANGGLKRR
In short: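 KG-1 cells treated at indicated concentrations for 2 h, then lysed in 1× SDS sample buffer. Lysates run on 10% SDS-PAGE, transferred to nitrocellulose, and probed for phospho-FGFR, PLCγ and Erk. Detection by enhanced chemiluminescence.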

[6] = Tmax in Sprague-Dawley rat at 5 mg/kg, po; assay type: ADME, organism-based; conditions: in vivo; in short: as §2
[7] = target: T1, Receptor-type tyrosine-protein kinase FLT3 (Homo sapiens, UniProt P36888); assay: Inhibition of recombinant human Flt3 using poly (Glu, Tyr) 4:1 as substrate after 60 mins by ELISA; in short: as §1
T1 sequence (P36888 whole entry): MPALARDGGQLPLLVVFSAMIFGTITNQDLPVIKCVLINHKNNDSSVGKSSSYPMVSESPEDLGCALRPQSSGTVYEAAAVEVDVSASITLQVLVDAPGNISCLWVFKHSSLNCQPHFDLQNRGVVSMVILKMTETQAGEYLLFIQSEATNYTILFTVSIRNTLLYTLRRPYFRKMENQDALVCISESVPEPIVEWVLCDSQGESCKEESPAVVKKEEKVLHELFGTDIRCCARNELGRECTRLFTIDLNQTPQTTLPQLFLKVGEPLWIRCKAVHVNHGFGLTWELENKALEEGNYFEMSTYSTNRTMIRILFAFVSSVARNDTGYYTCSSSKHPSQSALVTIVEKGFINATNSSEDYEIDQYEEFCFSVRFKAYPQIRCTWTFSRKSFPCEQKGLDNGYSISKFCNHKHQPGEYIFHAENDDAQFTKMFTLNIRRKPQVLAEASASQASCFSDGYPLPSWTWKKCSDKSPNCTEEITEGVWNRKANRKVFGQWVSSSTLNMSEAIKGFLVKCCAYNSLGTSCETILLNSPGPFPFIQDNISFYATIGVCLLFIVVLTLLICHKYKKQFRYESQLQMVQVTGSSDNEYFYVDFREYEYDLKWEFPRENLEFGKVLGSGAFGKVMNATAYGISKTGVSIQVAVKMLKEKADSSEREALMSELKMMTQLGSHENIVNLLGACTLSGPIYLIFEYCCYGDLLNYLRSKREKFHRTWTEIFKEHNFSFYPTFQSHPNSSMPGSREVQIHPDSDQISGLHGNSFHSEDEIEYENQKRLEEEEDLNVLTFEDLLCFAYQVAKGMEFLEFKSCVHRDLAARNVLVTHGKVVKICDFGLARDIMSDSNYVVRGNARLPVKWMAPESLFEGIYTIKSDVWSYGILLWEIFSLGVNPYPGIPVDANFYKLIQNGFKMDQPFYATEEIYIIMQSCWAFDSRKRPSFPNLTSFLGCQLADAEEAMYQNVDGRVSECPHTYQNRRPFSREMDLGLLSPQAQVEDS

[8] = target: T2, Fibroblast growth factor receptor 2 (Homo sapiens, UniProt P21802); assay: Inhibition of FGFR2 phosphorylation in human SNU15 cells at 0.1 to 10 nM after 2 hrs by Western blot method; assay type: cell-based
T2 sequence (P21802 22-821 limits assumed): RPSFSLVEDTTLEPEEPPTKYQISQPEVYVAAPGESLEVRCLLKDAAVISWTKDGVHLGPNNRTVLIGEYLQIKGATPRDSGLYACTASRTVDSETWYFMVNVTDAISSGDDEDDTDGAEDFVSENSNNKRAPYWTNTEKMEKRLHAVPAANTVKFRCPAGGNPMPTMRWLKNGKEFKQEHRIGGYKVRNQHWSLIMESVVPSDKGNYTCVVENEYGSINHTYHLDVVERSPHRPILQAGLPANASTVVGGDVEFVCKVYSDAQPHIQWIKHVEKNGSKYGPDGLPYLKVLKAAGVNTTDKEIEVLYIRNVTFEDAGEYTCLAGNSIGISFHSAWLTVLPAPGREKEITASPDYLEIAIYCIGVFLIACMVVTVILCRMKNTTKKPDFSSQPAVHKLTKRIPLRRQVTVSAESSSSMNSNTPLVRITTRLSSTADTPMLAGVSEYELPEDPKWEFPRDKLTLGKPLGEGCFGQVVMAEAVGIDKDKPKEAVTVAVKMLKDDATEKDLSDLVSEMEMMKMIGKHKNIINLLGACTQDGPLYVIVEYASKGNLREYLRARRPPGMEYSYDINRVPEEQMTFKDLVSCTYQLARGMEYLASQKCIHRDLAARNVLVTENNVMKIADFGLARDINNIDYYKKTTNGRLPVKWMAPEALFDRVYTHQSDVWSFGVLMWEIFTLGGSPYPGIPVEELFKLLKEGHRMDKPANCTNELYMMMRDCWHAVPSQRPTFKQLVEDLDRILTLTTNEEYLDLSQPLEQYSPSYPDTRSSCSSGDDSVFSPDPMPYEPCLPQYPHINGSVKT

[9] = AUC (0 to infinity) in Sprague-Dawley rat at 5 mg/kg, po; assay type: ADME, organism-based; design: dose 5 mg/kg, route oral, time infinity; conditions: in vivo; in short: as §2
[10] = target: Proto-oncogene tyrosine-protein kinase receptor Ret (Homo sapiens, UniProt P07949); assay: Inhibition of recombinant human RET using poly (Glu, Tyr) 4:1 as substrate after 60 mins by ELISA; in short: as §1
[11] = Cmax in Sprague-Dawley rat at 5 mg/kg, po; assay type: ADME, organism-based; design: dose 5 mg/kg, route oral; conditions: in vivo; in short: as §2
[12] = target: T2, Fibroblast growth factor receptor 2; assay: Inhibition of FGFR2 in human SNU15 cells assessed as reduction of PLCgamma phosphorylation at 0.1 to 10 nM after 2 hrs by Western blot method; assay type: cell-based
[13] = target: Hepatocyte growth factor receptor (Homo sapiens, UniProt P08581); assay: Inhibition of recombinant human c-Met using poly (Glu, Tyr) 4:1 as substrate after 60 mins by ELISA; in short: as §1
Chain of Hepatocyte growth factor receptor (P08581 whole entry): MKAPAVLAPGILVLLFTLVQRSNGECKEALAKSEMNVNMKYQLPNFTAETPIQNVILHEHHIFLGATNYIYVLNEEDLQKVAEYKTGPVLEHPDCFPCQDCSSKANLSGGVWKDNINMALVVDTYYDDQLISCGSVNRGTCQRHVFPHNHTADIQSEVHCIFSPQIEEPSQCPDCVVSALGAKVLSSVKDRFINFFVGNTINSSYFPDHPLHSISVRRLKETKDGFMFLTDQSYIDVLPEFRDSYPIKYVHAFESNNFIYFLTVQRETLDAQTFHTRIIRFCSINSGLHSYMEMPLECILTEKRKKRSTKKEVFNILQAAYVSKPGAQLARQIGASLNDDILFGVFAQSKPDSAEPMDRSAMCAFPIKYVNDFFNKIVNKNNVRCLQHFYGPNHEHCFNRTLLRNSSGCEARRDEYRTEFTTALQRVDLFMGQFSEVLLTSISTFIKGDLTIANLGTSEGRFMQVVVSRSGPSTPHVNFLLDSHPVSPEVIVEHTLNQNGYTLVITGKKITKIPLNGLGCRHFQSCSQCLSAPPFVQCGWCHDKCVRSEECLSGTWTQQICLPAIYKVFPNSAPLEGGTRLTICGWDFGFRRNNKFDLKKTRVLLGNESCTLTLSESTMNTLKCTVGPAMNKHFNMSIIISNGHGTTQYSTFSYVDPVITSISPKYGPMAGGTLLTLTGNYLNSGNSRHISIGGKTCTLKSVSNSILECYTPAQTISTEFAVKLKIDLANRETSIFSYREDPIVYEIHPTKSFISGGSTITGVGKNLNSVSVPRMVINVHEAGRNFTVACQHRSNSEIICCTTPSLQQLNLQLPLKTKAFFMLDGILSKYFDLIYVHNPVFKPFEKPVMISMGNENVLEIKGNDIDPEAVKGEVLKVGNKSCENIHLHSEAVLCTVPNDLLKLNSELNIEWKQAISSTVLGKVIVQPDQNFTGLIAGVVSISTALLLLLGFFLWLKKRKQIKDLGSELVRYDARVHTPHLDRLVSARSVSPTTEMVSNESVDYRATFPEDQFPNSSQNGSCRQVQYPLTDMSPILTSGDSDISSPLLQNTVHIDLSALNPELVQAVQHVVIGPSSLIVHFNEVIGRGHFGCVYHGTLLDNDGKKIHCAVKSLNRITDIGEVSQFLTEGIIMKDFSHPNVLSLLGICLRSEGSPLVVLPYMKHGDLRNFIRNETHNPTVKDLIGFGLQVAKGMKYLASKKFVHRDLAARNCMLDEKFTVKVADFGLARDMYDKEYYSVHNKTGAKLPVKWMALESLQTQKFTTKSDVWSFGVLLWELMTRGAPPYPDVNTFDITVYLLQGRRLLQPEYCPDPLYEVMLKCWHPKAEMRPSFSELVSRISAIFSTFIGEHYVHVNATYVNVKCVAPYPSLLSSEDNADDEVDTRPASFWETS

[14] = Half life in Sprague-Dawley rat at 1 mg/kg, iv; assay type: ADME, organism-based; conditions: in vivo
[15] = target: Vascular endothelial growth factor receptor 2 (Homo sapiens, UniProt P35968); assay: Inhibition of recombinant human VEGFR2 using poly (Glu, Tyr) 4:1 as substrate after 60 mins by ELISA
[16] = test system: NCI-H1581; assay: Antitumor activity against human NCI-H1581 cells xenografted in nude mouse assessed as tumor growth inhibition at 10 mg/kg, po qd administered for 21 days measured on day 21 post last dose relative to vehicle-treated control; assay type: functional; conditions: 504 h, read-out: TGI
In short: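 Female nude mice (4–6 weeks) housed under SPF conditions. NCI-H1581 tumours were first grown from 5 × 10^6 cells s.c., and 1.5 mm3 fragments were then transplanted s.c. into the right flank. At 115 mm3, mice were randomized and given vehicle or compound orally once daily for 21 days (2 or 10 mg/kg). Tumours were measured by caliper twice weekly, with TV = length × width²/2.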

Chain of Proto-oncogene tyrosine-protein kinase Src (P12931 2-536 limits assumed): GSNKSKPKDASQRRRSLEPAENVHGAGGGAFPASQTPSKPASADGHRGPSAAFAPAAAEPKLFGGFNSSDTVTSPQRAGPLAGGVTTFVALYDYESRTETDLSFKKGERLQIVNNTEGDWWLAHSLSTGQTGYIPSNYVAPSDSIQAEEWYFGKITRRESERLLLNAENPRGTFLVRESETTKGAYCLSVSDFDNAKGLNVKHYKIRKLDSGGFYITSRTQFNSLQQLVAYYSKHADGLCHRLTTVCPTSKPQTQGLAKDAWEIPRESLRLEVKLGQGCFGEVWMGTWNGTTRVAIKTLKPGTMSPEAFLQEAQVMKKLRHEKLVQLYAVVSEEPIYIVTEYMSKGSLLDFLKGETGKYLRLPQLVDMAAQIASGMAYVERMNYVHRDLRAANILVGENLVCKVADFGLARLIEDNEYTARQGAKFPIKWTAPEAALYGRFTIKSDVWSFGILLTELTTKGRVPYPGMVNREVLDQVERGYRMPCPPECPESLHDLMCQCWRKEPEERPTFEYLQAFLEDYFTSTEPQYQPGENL

pIC50 [1]: < 7.00
bioavailability [2]: 33%
pIC50 [3]: < 7.00
pIC50 [4]: 8.38
inhibition [5]: Active
Tmax [6]: 4 h
pIC50 [7]: < 7.00
inhibition [8]: Active
AUC(0-inf) [9]: 799 ng·h/mL
pIC50 [10]: < 7.00
Cmax [11]: 97.2 ng/mL
inhibition [12]: Active
pIC50 [13]: < 7.00
half-life [14]: 2 h
pIC50 [15]: 8.12
Compound: C[C@@H](Oc1ccc2[nH]nc(-c3nc4cc(N5CCN(C)CC5)ccc4[nH]3)c2c1)c1c(Cl)cncc1Cl
inhibition in vivo at 10 mg/kg [16]: 96.9%

Source: ChEMBL document CHEMBL3826910, “Discovery of 3-(5'-Substituted)-Benzimidazole-5-(1-(3,5-dichloropyridin-4-yl)ethoxy)-1H-indazoles as Potent Fibroblast Growth Factor Receptor Inhibitors: Design, Synthesis, and Biological Evaluation” (J Med Chem, 2016)
